Calls of active or inactive are those of the source. The calls are words filed in the database; no cut-off is given here.

Data set [1] can be described thus: Reactive aziridinium ion formation in distilled water assessed as electrophilic aziridinium formation at 80 uM at 37 degC after 15 mins by ESI-MS analysis. Format: physicochemical. The settings on record: buffer, 0.25 h. An outline of the steps:
(§1)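 An 80 µM solution of agent in distilled water was kept at 37 °C. Aliquots were taken at 0, 15, 30, 45, 60 and 120 min, diluted with methanol and analysed by ESI-MS for hydroxyl-substituted and aziridinium ion species.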

The test system of data set [2] is Escherichia coli. The experiment in a line: Induction of Escherichia coli supercoiled plasmid pBR322 DNA cleavage at 5 uM after 3 hrs at 37 degC using ethidium bromide by gel electrophoresis. In outline: (§2)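 Supercoiled pBR322 (3.5 nM) incubated with agent at 0.5, 5 or 50 µM in BPE buffer pH 7.4 for 3 h at 37 °C. Agent diluted fresh in water from DMSO stock. Products resolved on 1% agarose gel in 1× TAE and stained with ethidium bromide. Controls on gel were supercoiled, EcoRI-linearised and open circular plasmid markers. Chlorambucil at 50 µM was the reference agent.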

In data set [3] the test system is Escherichia coli. The experiment in a line: Induction of Escherichia coli supercoiled plasmid pBR322 DNA cleavage at 0.5 uM to 50 uM after 24 hrs using ethidium bromide by gel electrophoresis. An outline of the steps: (§3)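 Supercoiled pBR322 (3.5 nM) exposed to agent at 24 h at ambient temperature in BPE buffer, pH 7.4; chlorambucil as control. Supercoiled, open-circular and linear forms separated by 1% agarose electrophoresis in 1× TAE, ethidium bromide-stained, with supercoiled, linear (EcoRI-cut) and nicked plasmid controls.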

The subject of data set [4] is Escherichia coli. The experiment in a line: Induction of Escherichia coli supercoiled plasmid pBR322 DNA cleavage at 0.5 uM to 50 uM after 3 hrs at 37 degC using ethidium bromide by gel electrophoresis. In outline: (§4)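 Supercoiled pBR322 (3.5 nM) incubated with agent at 0.5, 5 or 50 µM for 3 h at 37 °C in bisphosphate–EDTA (BPE) buffer, pH 7.4; chlorambucil 50 µM as control. Dilutions freshly made in water from 8 mM DMSO stock. Forms resolved on 1% agarose in 1× TAE, ethidium bromide-stained; supercoiled, EcoRI-linearised and nicked open-circular plasmid as markers.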

Data set [5] can be described thus: Induction of alkylation of 5'-FAM-labeled scrambled duplex oligonucleotide DNA (unknown origin) at guanine residues at 5 to 50 uM after 24 hrs by sequencing gel analysis.
Data set [6] can be described thus: Reactive aziridinium ion formation in distilled water assessed as dihydroxyl substituted product formation at 80 uM at 37 degC after 15 mins by ESI-MS analysis. It counts as physicochemical. The note with it: buffer, 0.25 h. An outline of the steps:
as §1

Data set [7] has as its system Escherichia coli. The experiment in a line: Induction of Escherichia coli supercoiled plasmid pBR322 DNA cleavage at 0.5 uM after 3 hrs at 37 degC using ethidium bromide by gel electrophoresis. In outline:
as §2

Data set [8] has as its system Escherichia coli. The experiment in a line: Binding affinity to Escherichia coli supercoiled plasmid pBR322 DNA at 50 uM after 3 hrs at 37 degC using ethidium bromide by gel electrophoresis. An outline of the steps: as §4
Data set [9] concerns Escherichia coli. The experiment in a line: Binding affinity to Escherichia coli supercoiled plasmid pBR322 DNA at 50 uM after 24 hrs using ethidium bromide by gel electrophoresis. In outline:
as §3

Data set [10] concerns Escherichia coli. The experiment in a line: Induction of Escherichia coli supercoiled plasmid pBR322 DNA cleavage at 50 uM after 3 hrs at 37 degC using ethidium bromide by gel electrophoresis. In outline:
as §2

The subject of data set [11] is Escherichia coli. The experiment in a line: Induction of Escherichia coli supercoiled plasmid pBR322 DNA cleavage at 50 uM after 24 hrs using ethidium bromide by gel electrophoresis. In outline: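 Supercoiled pBR322 (3.5 nM) incubated with agent in BPE buffer pH 7.4 at ambient temperature for 24 h. Products resolved on 1% agarose gel in 1× TAE and stained with ethidium bromide. Supercoiled, linear and open circular plasmid markers were run alongside.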

As to `COC(=O)[C@H](CCCCN1CC(Cl)CC(C)(C)C1)N1CC(Cl)CC(C)(C)C1` (stereo partly drawn), the result in data set [1] and in [6] was Active. Moreover, the result in data set [2], in [3], in data set [4] and in [5] was Active.

Regarding `CC1(C)CC(Cl)CN(CCCC[C@@H](C(=O)OCCc2ccccc2)N2CC(Cl)CC(C)(C)C2)C1` (stereo partly drawn), the outcome in data set [3], in data set [4] and in data set [5] was Active.

As for `CC1(C)CC(Cl)CN(CCCCCCN2CC(Cl)CC(C)(C)C2)C1` (stereo not drawn), in data set [7], the result was Active.

On to `CC1(C)CC(Cl)CN(CCCCCN2CC(Cl)CC(C)(C)C2)C1` (stereo not drawn), for which, in [7], the outcome was Active.

Regarding `CC1(C)CC(Cl)CN(CCCCN2CC(Cl)CC(C)(C)C2)C1` (stereo not drawn), in [7], the result was Active.

Turning to `CC1(C)CC(Cl)CN(CCCC[C@@H](C(=O)OCc2ccccc2)N2CC(Cl)CC(C)(C)C2)C1` (stereo partly drawn), the result in data set [3], in [4] and in [5] was Active.

As for `CC1(C)CC(Cl)CN(CCCN2CC(Cl)CC(C)(C)C2)C1` (stereo not drawn), in [7], the result was Active.

With `CC1(C)CC(Cl)CN(CCCC[C@@H](C(=O)Oc2cccc3ccccc23)N2CC(Cl)CC(C)(C)C2)C1` (stereo partly drawn), the outcome in data set [8], in data set [5] and in data set [9] was Active. The outcome in data set [4] was inactive.

For the compound `CC1(C)CC(Cl)CN(CCCC[C@@H](C(=O)OCCCc2ccccc2)N2CC(Cl)CC(C)(C)C2)C1` (stereo partly drawn), the result in [4] was inactive. Also, the outcome in data set [5] was Active.

`COc1ccc(OC(=O)[C@H](CCCCN2CC(Cl)CC(C)(C)C2)N2CC(Cl)CC(C)(C)C2)c2ccccc12` (stereo partly drawn): the outcome in data set [8], in data set [5] and in [9] was Active. In addition, the result in [4] was inactive.

For `O=C(O)CCCc1ccc(N(CCCl)CCCl)cc1`, the outcome in data set [10] and in [11] was inactive.

The values are drawn from ChEMBL document CHEMBL3400037, “Bis-3-chloropiperidines containing bridging lysine linkers: Influence of side chain structure on DNA alkylating activity” (Bioorg Med Chem, 2015).
